Source: PubChem (The Scripps Research Institute Molecular Screening Center)
HTR1A agonist: agonists of human 5-HT1a serotonin receptor. CHO 5-HT1a Ga15 NFAT-bla reporter, FRET ratio; 0% basal, 100% maximal reference agonist. activation, % at 10 µM. actives 0.56% (n = 65,000);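 active = activation above the screen-wide mean activation plus 3 SD, cut at about 19% in these data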;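 also: 0% = DMSO wells and 100% = 5-CT at EC100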
Target sequence (P08908 whole entry, looked up): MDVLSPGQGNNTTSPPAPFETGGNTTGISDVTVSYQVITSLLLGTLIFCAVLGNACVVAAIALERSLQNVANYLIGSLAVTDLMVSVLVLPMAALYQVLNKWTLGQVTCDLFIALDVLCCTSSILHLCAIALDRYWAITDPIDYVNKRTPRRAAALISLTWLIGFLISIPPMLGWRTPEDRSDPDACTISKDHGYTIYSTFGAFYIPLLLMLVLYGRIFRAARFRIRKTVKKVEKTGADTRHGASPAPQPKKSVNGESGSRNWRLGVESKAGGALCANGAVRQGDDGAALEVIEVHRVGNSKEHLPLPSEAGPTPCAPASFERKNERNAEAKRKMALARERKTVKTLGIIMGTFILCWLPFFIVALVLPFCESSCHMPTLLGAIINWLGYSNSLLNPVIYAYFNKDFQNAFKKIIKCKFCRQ
HTR1E agonist: activates the human 5-HT1E serotonin receptor | P28566 | CHO 5-HT1E Ga15 NFAT-bla reporter, FRET; 0% DMSO wells, 100% control agonist wells | activation, % at 6 µM | actives 0.69% (n = 65,000);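 active = activation above a set limit, the screen-wide mean activation plus 3 SD, cut at about 8.5% in these data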;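 also: 100% = positive control agonist at 1 µM giving full maximal response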
S1P1 ag pot: agonists and agonism potentiators of human S1P1 receptor; activation, % at 9.5 µM; P21453; actives 0.57% (n = 56,000); S1P1 CRE-bla cells, forskolin, beta-lactamase FRET, potentiator mode; S1P1 agonist co-added at EC20, 2 nM; 100% = saturating reference agonist, 0% = basal;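 active = activation above a cutoff set at the mean activation of all tested compounds plus 3 SD, cut at about 54% in these data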;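 also: forskolin at 4 µM as EC80 and the EC20 agonist is SEW2871; 100% = SEW2871 at its EC100 plus forskolin at EC80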
5HT1E antag: antagonists of human 5-HT1E serotonin receptor. CHO 5-HT1E Ga15 NFAT-bla reporter, FRET, antagonist. AID 571. inhibition, % at 6 µM. actives 0.99% (n = 65,000). P28566;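 active = inhibition above a set limit, the mean inhibition across every tested compound plus 3 SD, cut at about 29% in these data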;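 also: signal is the 460 over 535 nm emission ratio of beta-lactamase substrate; 0% = agonist plus DMSO wells and 100% = wells without agonist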
S1P3 ag: agonists of human S1P3 receptor | Q99500 | S1P3 NFAT-BLA reporter cells, agonism, FRET ratio; relative to 1 µM S1P, basal subtracted | activation, % at 4.5 µM | actives 0.1% (n = 60,000) | AID 373;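 active = activation above the screen-wide mean plus 3 SD, cut at about 4.5% in these data, passing the limit was not always enough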
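Measure – % activation relative to 1 µM S1P (100%), per plate · System – stable CHO line with human S1P3, Gα16, NFAT-BLA reporter · Timing – cells plated overnight, compound 4 h 37 °C, substrate 2 h RT · Technique – fluorescent BLA substrate, ex 405 nm, em 460/535 nm ratio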
5-HT1A blocker: antagonists of human 5-HT1a serotonin receptor | CHO 5-HT1a Ga15 NFAT-bla reporter, antagonist mode | AID 612 | P08908 | actives 0.68% (n = 62,000) | inhibition, % at 10 µM;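 active = inhibition above the mean of all tested compounds plus 3 SD, cut at about 43% in these data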;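 also: receptor stimulated by 5-CT agonist at 100 nM near EC80; beta-lactamase reporter measured by ratiometric fluorescence of a cleavable substrate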
Numbers without * were called inactive. Hits are enriched below; roughly 3% of the tested compounds scored in any of these assays.

Screening Nc1nc2ccc(Oc3ccccc3)cc2s1 returned HTR1A agonist -2, HTR1E agonist -1, S1P1 ag pot 3, 5HT1E antag 4, S1P3 ag -1 and 5-HT1A blocker 16.
Screening Cc1sc2nc(C3CC3)nc(N3CCN(S(=O)(=O)c4ccc(F)cc4)CC3)c2c1C returned HTR1A agonist 3, HTR1E agonist 5, S1P1 ag pot 4, 5HT1E antag -19, S1P3 ag -1 and 5-HT1A blocker -44.
`COc1cccc(-c2cn3nc(C)c(C)nc3n2)c1` gave HTR1A agonist -3, HTR1E agonist 1, S1P1 ag pot -3, 5HT1E antag -9, S1P3 ag 0 and 5-HT1A blocker -10.
`CCN1CCN(C(c2cccs2)C(C)NC(=O)c2cccnc2)CC1` (centres undefined) gave HTR1A agonist -1, HTR1E agonist 0, S1P1 ag pot 1, 5HT1E antag -5, S1P3 ag 0 and 5-HT1A blocker -10.
`CC1=C(C#N)C(NC(=O)c2ccco2)(C(F)(F)F)C(=O)N1` (centres undefined) gave HTR1A agonist 0, HTR1E agonist 12*, S1P1 ag pot -43, 5HT1E antag 15, S1P3 ag -1 and 5-HT1A blocker -6.
CCOc1ccccc1NC(=O)NC1CC2CCCC(C1)N2Cc1nnnn1CCc1ccccc1 (centres undefined) was read as HTR1A agonist -5, HTR1E agonist 0, S1P1 ag pot 30, 5HT1E antag 21, S1P3 ag -1 and 5-HT1A blocker 10.
`Cc1noc(C)c1S(=O)(=O)N(CC(=O)Nc1ccc2c(c1)OCO2)c1ccc(C(C)C)cc1` gave HTR1A agonist 0, HTR1E agonist 0, S1P1 ag pot 79*, 5HT1E antag 3, S1P3 ag -2 and 5-HT1A blocker 15.
For CCCC(=O)Nc1ccc(-c2nc3cc(C)c(C)cc3o2)c(O)c1 the results were HTR1A agonist -1, HTR1E agonist 0, S1P1 ag pot 38, 5HT1E antag -7, S1P3 ag -1 and 5-HT1A blocker -9.
COc1ccc(CCn2c(N)c(C(=O)NCc3ccco3)c3nc4ccccc4nc32)cc1OC was read as HTR1A agonist 1, HTR1E agonist 2, S1P1 ag pot -112, 5HT1E antag 1, S1P3 ag 7.3* and 5-HT1A blocker 6.
Screening O=C1c2ccccc2C(=O)N1CCc1nc2ccccc2c(=O)n1CCCn1ccnc1 returned HTR1A agonist 0, HTR1E agonist 0, S1P1 ag pot -15, 5HT1E antag 5, S1P3 ag -1 and 5-HT1A blocker -14.
For CCOc1ccccc1OCCCCCc1c(C)n[nH]c1C the results were HTR1A agonist 0, HTR1E agonist -1, S1P1 ag pot 89*, 5HT1E antag 5, S1P3 ag 0 and 5-HT1A blocker 20.
For Cc1nccc2[nH]c(=O)c(C(=O)NC3CCN(Cc4ccccc4)CC3)cc12 the results were HTR1A agonist -3, HTR1E agonist 1, S1P1 ag pot 0, 5HT1E antag -13, S1P3 ag -1 and 5-HT1A blocker -1.
For CN=c1oc2ccc(Cl)cc2cc1C(N)=O the results were HTR1A agonist -2, HTR1E agonist 9.8*, S1P1 ag pot -9, 5HT1E antag -1, S1P3 ag -1 and 5-HT1A blocker 15.
For CCOCCCNC(=O)Cn1cc2c(n1)CCCC2 the results were HTR1A agonist 36*, HTR1E agonist -1, S1P1 ag pot -24, 5HT1E antag -7, S1P3 ag 0 and 5-HT1A blocker 15.
O=C(NCCCN1CCCCC1)C1CCC(=O)N1CCc1ccccc1 (centres undefined) was read as HTR1A agonist -4, HTR1E agonist 0, S1P1 ag pot -4, 5HT1E antag 7, S1P3 ag 0 and 5-HT1A blocker -1.
Screening COc1ccc(Cl)cc1-c1nc(-c2ccc(NC(=O)c3ccncc3)cc2)no1 returned HTR1A agonist -2, HTR1E agonist 0, S1P1 ag pot 26, 5HT1E antag 0, S1P3 ag 0 and 5-HT1A blocker -8.
For COc1ccccc1NC(=O)N1CCc2[nH]c3ccc(Cl)cc3c2C1 the results were HTR1A agonist -3, HTR1E agonist 0, S1P1 ag pot -14, 5HT1E antag 20, S1P3 ag 0 and 5-HT1A blocker 1.
